# Results from different studies.
# Target: Serine/threonine-protein kinase Nek4 (NEK4, Homo sapiens, UniProt P51957)
Compound,read-out,action,method,tested at,measurement,result
Cc1nn(C)cc1-c1nc2c(N3CCN(Cc4ccc(Cl)cc4)CC3)c(Cl)cnc2[nH]1,binding,,competition with immobilised ligand,1 µM,remaining binding,82%
Nc1ncc(-c2nc(N3CCOCC3)nc(N3CCOCC3)n2)c(C(F)F)n1,binding,,competition with immobilised ligand,10 µM,remaining binding,75%
O=c1[nH]c2ccccc2n1C1CCN(Cc2ccc(-c3[nH]c4cc5ncnc5cc4nc3-c3ccccc3)cc2)CC1,cell-free assay,,,0.5 µM,remaining signal,106%
Cn1cc(-c2cccc(N3CCc4c(sc5c4CC(C)(C)C5)C3=O)c2CO)cc(Nc2ccncn2)c1=O,enzyme activity,inhibitor,,1 µM,inhibition,2%
COc1cc(Nc2ncc(F)c(Nc3ccc4c(n3)NC(=O)C(C)(C)O4)n2)cc(OC)c1OC,binding,,competition with immobilised ligand,10 µM,inhibition,91%
Cn1cncc1[C@@](O)(COc1ccc(C#N)cc1-c1ccc(OC(F)(F)F)cc1)c1ccc(C#N)cc1,cell-free assay,,competition with immobilised ligand,1 µM,remaining binding,90%
Cn1cc(-c2cc(F)cc(N3CCn4c(cc5c4CCCC5)C3=O)c2CO)cc(Nc2ccc(N3CCN(C4COC4)CC3)cn2)c1=O,enzyme activity,inhibitor,,0.1 µM,inhibition,9%
COc1ncccc1-c1cnn2ccc(N3CCN(C(=O)OC(C)C)CC3)nc12,binding,,competition with immobilised ligand,1 µM,remaining binding,87%
CC(C)(C)c1cc(C=C(C#N)C#N)cc(Br)c1O,enzyme activity,inhibitor,,0.5 µM,remaining activity,93.7%
N#CC1(c2ccccn2)CCN(Cc2cc(C(=O)O)c(=O)n3ccccc23)CC1,cell-free assay,,competition with immobilised ligand,1 µM,remaining binding,100%
